Data taken from article PMC12366125 (ACS Medicinal Chemistry Letters, 2025).
Like-named read-outs stand apart in the source and are kept apart here.

Key:
[1] = system: A. baumannii AB19606; assay: Broth microdilution standalone MIC; format: cell-based; details: Acinetobacter baumannii, AB19606, read-out: standalone MIC against AB19606
[2] = system: A. baumannii AB5075; assay: Broth microdilution standalone MIC; format: cell-based; details: Acinetobacter baumannii, AB5075, read-out: standalone MIC against AB5075
[3] = system: HepG2 cells; assay: XTT cell viability assay with HepG2 cells; format: cell-based, human; details: for IC50: Homo sapiens; for TI: HepG2 IC50 / adjuvant concentration that reduces CLR MIC to breakpoint
In short: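 Cytotoxicity is tested on HepG2 human hepatoma cells, using lead cyclized-linker 2-AI-benzimidazole conjugates and their parent amide analogues. IC50 is taken from dose-response curves. […] TI is not calculated for compounds without adjuvant activity.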

[4] = system: AB4991; assay: CLR potentiation, clinical isolate; format: cell-based, Acinetobacter baumannii; details: adjuvant at 10 μM
[5] = system: AB4027; assay: CLR potentiation, clinical isolate; format: cell-based, Acinetobacter baumannii; details: adjuvant at 10 μM
[6] = system: AB5711; assay: CLR potentiation, clinical isolate; format: cell-based, Acinetobacter baumannii; details: adjuvant at 10 μM
[7] = system: AB4490; assay: CLR potentiation, clinical isolate; format: cell-based, Acinetobacter baumannii; details: adjuvant at 10 μM
[8] = system: AB4052; assay: CLR potentiation, clinical isolate; format: cell-based, Acinetobacter baumannii; details: adjuvant at 10 μM
[9] = system: AB5197; assay: CLR potentiation, clinical isolate; format: cell-based, Acinetobacter baumannii; details: adjuvant at 10 μM
[10] = system: AB4498; assay: CLR potentiation, clinical isolate; format: cell-based, Acinetobacter baumannii; details: adjuvant at 10 μM
[11] = system: AB3785; assay: CLR potentiation, clinical isolate; format: cell-based, Acinetobacter baumannii; details: adjuvant at 10 μM
[12] = system: AB3927; assay: CLR potentiation, clinical isolate; format: cell-based, Acinetobacter baumannii; details: adjuvant at 10 μM
[13] = system: AB2828; assay: CLR potentiation, clinical isolate; format: cell-based, Acinetobacter baumannii; details: adjuvant at 10 μM
[14] = system: AB4795; assay: CLR potentiation, clinical isolate; format: cell-based, Acinetobacter baumannii; details: adjuvant at 10 μM
[15] = system: AB3560; assay: CLR potentiation, clinical isolate; format: cell-based, Acinetobacter baumannii; details: adjuvant at 10 μM
[16] = system: AB4025; assay: CLR potentiation, clinical isolate; format: cell-based, Acinetobacter baumannii; details: adjuvant at 10 μM
[17] = system: AB4957; assay: CLR potentiation, clinical isolate; format: cell-based, Acinetobacter baumannii; details: adjuvant at 10 μM
[18] = system: AB4269; assay: CLR potentiation, clinical isolate; format: cell-based, Acinetobacter baumannii; details: adjuvant at 10 μM
[19] = system: AB4556; assay: CLR potentiation, clinical isolate; format: cell-based, Acinetobacter baumannii; details: adjuvant at 10 μM
[20] = system: AB4878; assay: CLR potentiation, clinical isolate; format: cell-based, Acinetobacter baumannii; details: adjuvant at 10 μM
[21] = system: AB8967; assay: CLR potentiation, clinical isolate; format: cell-based, Acinetobacter baumannii; details: adjuvant at 10 μM
[22] = system: AB3806; assay: CLR potentiation, clinical isolate; format: cell-based, Acinetobacter baumannii; details: adjuvant at 10 μM
[23] = system: AB5256; assay: CLR potentiation, clinical isolate; format: cell-based, Acinetobacter baumannii; details: adjuvant at 10 μM
[24] = system: AB5674; assay: CLR potentiation, clinical isolate; format: cell-based, Acinetobacter baumannii; details: adjuvant at 10 μM
[25] = system: AB5001; assay: CLR potentiation, clinical isolate; format: cell-based, Acinetobacter baumannii; details: adjuvant at 10 μM
[26] = system: AB4448; assay: CLR potentiation, clinical isolate; format: cell-based, Acinetobacter baumannii; details: adjuvant at 10 μM
[27] = system: AB4026; assay: CLR potentiation, clinical isolate; format: cell-based, Acinetobacter baumannii; details: adjuvant at 10 μM
[28] = system: AB4857; assay: CLR potentiation, clinical isolate; format: cell-based, Acinetobacter baumannii; details: adjuvant at 10 μM
[29] = system: A. baumannii AB5075; assay: Checkerboard assay colistin and compound; format: cell-based, Acinetobacter baumannii; details: COL alone
[30] = HepG2, 24 h, read-out: HepG2 IC50

Nc1nc(-c2ccc3nc(-c4cccc(Cl)c4Cl)[nH]c3c2)c[nH]1 [Compound 10]
MIC [1]: ≥ 200 µM
MIC [2]: ≥ 200 µM

Nc1nc(-c2ccc3nc(-c4ccc(Cl)cc4Cl)[nH]c3c2)c[nH]1 [Compound 11]
MIC [1]: ≥ 200 µM
MIC [2]: ≥ 200 µM

Cc1cc(C)cc(-c2nc3ccc(-c4c[nH]c(N)n4)cc3[nH]2)c1 [Compound 16]
MIC [1]: ≥ 200 µM
MIC [2]: ≥ 200 µM

Nc1nc(-c2ccc3nc(-c4cccc(Cl)c4)[nH]c3c2)c[nH]1 [Compound 8]
MIC [1]: ≥ 200 µM
MIC [2]: ≥ 200 µM

Nc1nc(-c2ccc3nc(-c4cc(Cl)cc(Cl)c4)[nH]c3c2)c[nH]1 [Compound 2]
MIC [1]: > 200 µM
MIC [2]: > 200 µM
IC50 ([3]; HepG2, read-out: IC50 against HepG2 cells): 69.8 µM

Nc1nc(-c2ccc3nc(-c4ccc(Cl)cc4)[nH]c3c2)c[nH]1 [Compound 7]
MIC [1]: ≥ 200 µM
MIC [2]: ≥ 200 µM

Cl.Nc1nc(-c2ccc3nc(-c4ccc(Cl)c(Cl)c4)[nH]c3c2)c[nH]1 [Compound 5]
MIC [1]: ≥ 200 µM
CLR MIC fold reduction [4]: 8 fold
MIC [2]: ≥ 200 µM
CLR MIC fold reduction [5]: 16 fold
CLR MIC fold reduction [6]: 16 fold
CLR MIC fold reduction [7]: 4 fold
CLR MIC fold reduction [8]: 16 fold
CLR MIC fold reduction [9]: 8 [8] fold
CLR MIC fold reduction [10]: 8 [8] fold
TI [3]: 9.7–9.9
IC50 [3, 30]: 73.5 ± 1.1 µM
CLR MIC fold reduction [11]: 64 fold
CLR MIC fold reduction [12]: 16 fold
CLR MIC fold reduction [13]: 8 fold
CLR MIC fold reduction [14]: 8 fold
CLR MIC fold reduction [15]: 4 fold
CLR MIC fold reduction [16]: 16 fold
CLR MIC fold reduction [17]: 4 fold
CLR MIC fold reduction [18]: 32 fold
CLR MIC fold reduction [19]: 4 [4] fold
CLR MIC fold reduction [20]: 16 fold
CLR MIC fold reduction [21]: 32 fold
CLR MIC fold reduction [22]: 4 [4] fold
CLR MIC fold reduction [23]: 512 fold
CLR MIC fold reduction [24]: 64 fold
CLR MIC fold reduction [25]: 16 fold
CLR MIC fold reduction [26]: 16 fold
CLR MIC fold reduction [27]: 32 fold
CLR MIC fold reduction [28]: 4 fold

Cl.Nc1nc(-c2ccc3nc(-c4ccc(Cl)c(C(F)(F)F)c4)[nH]c3c2)c[nH]1 [Compound 25]
MIC [1]: 50 µM
CLR MIC fold reduction [4]: 32 fold
MIC [2]: 50 µM
CLR MIC fold reduction [5]: 32 fold
CLR MIC fold reduction [6]: 64 fold
CLR MIC fold reduction [7]: 64 fold
CLR MIC fold reduction [8]: 4 fold
CLR MIC fold reduction [9]: 32 fold
CLR MIC fold reduction [10]: 8 [8] fold
TI [3]: 18.7–19.0
IC50 [3, 30]: 141.6 ± 1.1 µM
CLR MIC fold reduction [11]: 32 fold
CLR MIC fold reduction [12]: 128 fold
CLR MIC fold reduction [13]: 16 fold
CLR MIC fold reduction [14]: 16 fold
CLR MIC fold reduction [15]: 16 fold
CLR MIC fold reduction [16]: 16 fold
CLR MIC fold reduction [17]: 2 fold
CLR MIC fold reduction [18]: 2 fold
CLR MIC fold reduction [19]: 8 fold
CLR MIC fold reduction [20]: 32 fold
CLR MIC fold reduction [21]: 64 fold
CLR MIC fold reduction [22]: 32 fold
CLR MIC fold reduction [23]: 128 fold
CLR MIC fold reduction [24]: 128 fold
CLR MIC fold reduction [25]: 32 fold
CLR MIC fold reduction [26]: 32 fold
CLR MIC fold reduction [27]: 32 fold
CLR MIC fold reduction [28]: 16 fold

Cc1ccc(-c2nc3ccc(-c4c[nH]c(N)n4)cc3[nH]2)cc1C [Compound 17]
MIC [1]: ≥ 200 µM
MIC [2]: ≥ 200 µM

Nc1nc(-c2ccc3nc(-c4cc(Cl)ccc4Cl)[nH]c3c2)c[nH]1 [Compound 12]
MIC [1]: ≥ 200 µM
MIC [2]: ≥ 200 µM

Nc1nc(-c2ccc3nc(-c4cc(Cl)c(Cl)c(Cl)c4)[nH]c3c2)c[nH]1 [Compound 6]
MIC [1]: ≥ 200 µM
MIC [2]: ≥ 200 µM

colistin
COL MIC against AB5075 [29]: 1 µg/mL

COc1cc(OC)cc(-c2nc3ccc(-c4c[nH]c(N)n4)cc3[nH]2)c1 [Compound 15]
MIC [1]: ≥ 200 µM
MIC [2]: ≥ 200 µM

Nc1nc(-c2ccc3nc(-c4ccccc4Cl)[nH]c3c2)c[nH]1 [Compound 9]
MIC [1]: ≥ 200 µM
MIC [2]: ≥ 200 µM
